# Laboratory results as given in ChEMBL document CHEMBL1649179, “Pharmacokinetics of LB80331 and LB80317 following oral administration of LB80380, a new antiviral agent for chronic hepatitis B (CHB), in healthy adult subjects, CHB patients, and mice” (Antimicrob Agents Chemother, 2009).
# Assays:
# Homo sapiens [1] = assay: AUC (0 to infinity) in chronic hepatitis B virus infected patient assessed as (1-((2-amino-9H-purin-9-yl)methyl)cyclopropoxy)me at 60 mg, po administered as single dose by LC-MS analysis; format: ADME, organism-based, Plasma; parameters: dose 60 mg, time infinity, route oral; settings: in vivo
# Method in brief: (§1)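 CHB patients (HBsAg/HBeAg positive), six per dose cohort, given a first oral dose on day 1. Plasma sampled at baseline. Analysis by validated LC-MS/MS after protein precipitation with a stable-isotope internal standard; LLOQ 5 ng/ml for LB80331. Noncompartmental analysis gives Cmax and AUC0-∞.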
# Homo sapiens [2] = assay: Tmax in chronic hepatitis B virus infected patient assessed as (1-((2-amino-9H-purin-9-yl)methyl)cyclopropoxy)me at 120 mg, po administered as single dose by LC-MS analysis; format: ADME, organism-based; settings: in vivo
# Method in brief: (§2)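 Daily oral LB80380 was given to CHB patients over 4 weeks. Blood was drawn on day 1 and at steady state (weeks 2–4), predose and 0.5–24 h postdose. Plasma LB80331 (LLOQ 5 ng/ml) and LB80317 (LLOQ 10 ng/ml) were measured by LC-MS/MS after protein-precipitation extraction. Tmax was taken by noncompartmental analysis.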
# Homo sapiens [3] = assay: Oral clearance in chronic hepatitis B virus infected patient assessed as (1-((2-amino-9H-purin-9-yl)methyl)cyclopropoxy)me at 240 mg, po administered as single dose by LC-MS analysis; format: ADME, organism-based; settings: in vivo
# Method in brief: (§3)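 Oral LB80380 was given once daily for 4 weeks to CHB patients. Plasma LB80331 was quantified by validated LC-MS/MS after protein precipitation, with stable-isotope internal standard, at baseline and steady state (weeks 2–4), 0–24 h postdose. Noncompartmental CL/F was calculated as dose (adjusted for LB80380/LB80331 molecular weights) divided by AUC (AUC0-∞ single dose; AUC0-24 steady state).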
# Plasma = assay: Cmax in CD-1 mouse plasma assessed as (1-((2-amino-9H-purin-9-yl)methyl)cyclopropoxy)me at 30 mg/kg, po administered as single dose by LC-MS analysis; format: ADME, organism-based; parameters: dose 30 mg/kg, route oral; settings: in vivo
# Method in brief: (§4)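 Male CD-1 mice given a single oral dose in 100% PEG 400. Samples extracted with perchloric acid and neutralized with ammonium bicarbonate. One aliquot assayed for the free analyte; the other treated with calf intestinal phosphatase to give the total including di-/triphosphates. Analysis by LC-MS/MS.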
# Homo sapiens [4] = assay: Cmax in chronic hepatitis B virus infected patient assessed as (1-((2-amino-9H-purin-9-yl)methyl)cyclopropoxy)me at 60 mg, po administered as single dose by LC-MS analysis; format: ADME, organism-based; parameters: dose 60 mg, route oral; settings: in vivo; method in brief: as §1
# Homo sapiens [5] = assay: Half life in chronic hepatitis B virus infected patient assessed as (1-((2-amino-9H-purin-9-yl)methyl)cyclopropoxy)me at 240 mg, po administered as single dose by LC-MS analysis; format: ADME, organism-based; settings: in vivo
# Method in brief: (§5)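 CHB patients given LB80380 orally once daily for 4 weeks. Plasma was sampled on day 1 and at steady state (weeks 2–4), predose and 0.5, 1, 2, 3, 4, 6, 8 and 24 h postdose. LB80331 was measured by validated LC-MS/MS (LLOQ 5 ng/ml). Terminal-phase apparent t1/2 came from noncompartmental analysis and was flagged if extrapolated AUC exceeded 20% of AUC0-24.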
# Homo sapiens [6] = assay: Half life in chronic hepatitis B virus infected patient assessed as (1-((2-amino-9H-purin-9-yl)methyl)cyclopropoxy)me at 120 mg, po administered as single dose by LC-MS analysis; format: ADME, organism-based; settings: in vivo; method in brief: as §5
# Homo sapiens [7] = assay: Cmax in chronic hepatitis B virus infected patient assessed as (1-((2-amino-9H-purin-9-yl)methyl)cyclopropoxy)me at 120 mg, po qd for 4 weeks by LC-MS analysis; format: ADME, organism-based; parameters: dose 120 mg, route oral; settings: in vivo, 672 h
# Method in brief: (§6)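 CHB patients, oral once daily for 4 weeks. Plasma sampled at steady state (weeks 2–4), predose and at 0.5, 1, 2, 3, 4, 6, 8 and 24 h postdose. LB80331 measured by validated LC-MS/MS (LLOQ 5 ng/ml) after protein precipitation with a stable-isotope internal standard. Cmax by noncompartmental analysis.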
# Liver = assay: AUC (0 to 36 hrs) in CD-1 mouse liver assessed as di- and triphosphates of (1-((2-amino-9H-purin-9-yl)methyl)cyclopropoxy)me at 30 mg/kg, po administered as single dose by LC-MS analysis; format: ADME, organism-based; parameters: time < 36 hr, dose 30 mg/kg, route oral; settings: in vivo; method in brief: as §4
# Homo sapiens [8] = assay: Tmax in chronic hepatitis B virus infected patient assessed as (1-((2-amino-9H-purin-9-yl)methyl)cyclopropoxy)me at 120 mg, po qd for 4 weeks by LC-MS analysis; format: ADME, organism-based; settings: in vivo, 672 h; method in brief: as §2
# Homo sapiens [9] = assay: Tmax in chronic hepatitis B virus infected patient assessed as (1-((2-amino-9H-purin-9-yl)methyl)cyclopropoxy)me at 240 mg, po administered as single dose by LC-MS analysis; format: ADME, organism-based; settings: in vivo; method in brief: as §2
# Homo sapiens [10] = assay: Half life in chronic hepatitis B virus infected patient assessed as (1-((2-amino-9H-purin-9-yl)methyl)cyclopropoxy)me at 30 mg, po qd for 4 weeks by LC-MS analysis; format: ADME, organism-based; settings: in vivo, 672 h; method in brief: as §5
# Homo sapiens [11] = assay: Tmax in chronic hepatitis B virus infected patient assessed as (1-((2-amino-9H-purin-9-yl)methyl)cyclopropoxy)me at 60 mg, po qd for 4 weeks by LC-MS analysis; format: ADME, organism-based; settings: in vivo, 672 h; method in brief: as §2
# Homo sapiens [12] = assay: AUC (0 to infinity) in chronic hepatitis B virus infected patient assessed as (1-((2-amino-9H-purin-9-yl)methyl)cyclopropoxy)me at 120 mg, po administered as single dose by LC-MS analysis; format: ADME, organism-based, Plasma; parameters: dose 120 mg, time infinity, route oral; settings: in vivo; method in brief: as §1
# Homo sapiens [13] = assay: Cmax in chronic hepatitis B virus infected patient assessed as (1-((2-amino-9H-purin-9-yl)methyl)cyclopropoxy)me at 120 mg, po administered as single dose by LC-MS analysis; format: ADME, organism-based; parameters: dose 120 mg, route oral; settings: in vivo; method in brief: as §1
# Homo sapiens [14] = assay: Oral clearance in chronic hepatitis B virus infected patient assessed as (1-((2-amino-9H-purin-9-yl)methyl)cyclopropoxy)me at 30 mg, po administered as single dose by LC-MS analysis; format: ADME, organism-based; settings: in vivo; method in brief: as §3
# Homo sapiens [15] = assay: Cmax in chronic hepatitis B virus infected patient assessed as (1-((2-amino-9H-purin-9-yl)methyl)cyclopropoxy)me at 30 mg, po qd for 4 weeks by LC-MS analysis; format: ADME, organism-based; parameters: dose 30 mg, route oral; settings: in vivo, 672 h; method in brief: as §6
# Homo sapiens [16] = assay: AUC (0 to infinity) in chronic hepatitis B virus infected patient assessed as (1-((2-amino-9H-purin-9-yl)methyl)cyclopropoxy)me at 240 mg, po administered as single dose by LC-MS analysis; format: ADME, organism-based, Plasma; parameters: dose 240 mg, route oral, time infinity; settings: in vivo; method in brief: as §1
# Homo sapiens [17] = assay: Tmax in fasted healthy human assessed as (1-((2-amino-9H-purin-9-yl)methyl)cyclopropoxy)me assessed as (1-((2-amino-9H-purin-9-yl)methyl)cyclopropoxy)me at 60 mg, po administered as single dose by LC-MS analysis; format: ADME, organism-based; settings: in vivo
# Method in brief: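 Healthy subjects received a single oral 60-mg dose after a high-fat breakfast or after an overnight fast. Plasma LB80331 was assayed by validated LC-MS/MS (LLOQ 5 ng/ml; intra- and interassay precision and accuracy <10%). Tmax was obtained by noncompartmental analysis.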
# Homo sapiens [18] = assay: Oral clearance in chronic hepatitis B virus infected patient assessed as (1-((2-amino-9H-purin-9-yl)methyl)cyclopropoxy)me at 30 mg, po qd for 4 weeks by LC-MS analysis; format: ADME, organism-based; settings: in vivo, 672 h; method in brief: as §3
# Homo sapiens [19] = assay: Oral clearance in chronic hepatitis B virus infected patient assessed as (1-((2-amino-9H-purin-9-yl)methyl)cyclopropoxy)me at 60 mg, po administered as single dose by LC-MS analysis; format: ADME, organism-based; settings: in vivo; method in brief: as §3
smiles,measurement,setting,value
Nc1ncc2ncn(CC3(OCP(=O)(O)O)CC3)c2n1 [BESIFOVIR],AUC,Homo sapiens [1],2344 ng·h/mL
same,Tmax,Homo sapiens [2],2 h
same,CL/F,Homo sapiens [3],363 mL/min
same,Cmax,Plasma,6 µM
same,Cmax,Homo sapiens [4],397 ng/mL
same,t1/2,Homo sapiens [5],3 h
same,t1/2,Homo sapiens [6],3 h
same,Cmax,Homo sapiens [7],696 ng/mL
same,AUC,Liver,64 µM·h
same,Tmax,Homo sapiens [8],1 h
same,Tmax,Homo sapiens [9],2 h
same,t1/2,Homo sapiens [10],2.5 h
same,Tmax,Homo sapiens [11],2 h
same,AUC,Homo sapiens [12],4374 ng·h/mL
same,Cmax,Homo sapiens [13],805 ng/mL
same,CL/F,Homo sapiens [14],288 mL/min
same,Cmax,Homo sapiens [15],192 ng/mL
same,AUC,Homo sapiens [16],6302 ng·h/mL
same,Tmax,Homo sapiens [17],1.5 h
same,CL/F,Homo sapiens [18],289 mL/min
same,CL/F,Homo sapiens [19],244 mL/min
